# High-throughput results as filed in PubChem BioAssay.
# The list is not random: actives were taken first. Their share in the collection is about 3.1%.
# KCNQ1 inh = inhibitors of human KCNQ1 channel, primary screen, cell-based, thallium flux, high-throughput | B-score at 10 µM | actives 1.3% (n = 310,000) | CHO-K1 KCNQ1, FluxOR thallium flux fluorescence; stronger effect = higher value;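 active = compounds whose thallium flux B-score, printed positive for inhibition, exceeds three library SD while starting fluorescence stays within three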;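 also: channel opened by potassium depolarization with thallium stimulus after 20 min compound exposure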
# KCNK3 block = human KCNK3 channel inhibitors, primary screen, CHO cells, FluxOR thallium flux, B-score. actives 0.84% (n = 340,000). B-score at 10 µM. FluxOR fluorescence; stronger effect = lower value. Potassium channel subfamily K member 3 (Homo sapiens), O14649. AID 602410, 2012;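 active = B-score under library mean minus 4 SD, starting fluorescence ratio at most library mean plus 5 SD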;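 also: more negative B-score means stronger inhibition of thallium flux through KCNK3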
# KCNQ1 act = potentiators or activators of KCNQ1 channel, primary screen, cell-based, thallium flux, high-throughput; Potassium voltage-gated channel subfamily KQT member 1 (Homo sapiens), P51787; CHO-K1 KCNQ1, thallium flux FluxOR fluorescence; stronger effect = higher value; B-score at 10 µM; actives 0.35% (n = 310,000);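 active = fluorescence ratio B-score, a plate-corrected score, at least three library SD, with initial intensity B-score within 5 SD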
#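 Doses: Single concentration per compound, DMSO matched to controls | Test system: KCNQ1-transfected CHO-K1 cells | Timing: 90 min dye loading and 20 min compound exposure, both at room temperature | Measured by: Kinetic FluxOR thallium fluorescence, 10-s 1-Hz baseline, 110-s post-stimulus read | Medium: Assay buffer with matched DMSO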
# hERG protect = hERG rescue from dofetilide block, primary screen, cell-based, CHO-hERG, FluxOR thallium flux, dofetilide IC70. dofetilide IC70 present. activation (rescue from dofetilide block), less the hit threshold, % at 10 µM. actives 0.51% (n = 310,000);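 active = activation above the mean of controls blocked by dofetilide plus 5 SD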;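 also: thallium influx through hERG after potassium depolarization seen as dye fluorescence rise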
# KCNK9 inh = KCNK9 potassium channel inhibitors, primary screen, HEK293 cells, thallium flux | Potassium channel subfamily K member 9 (Homo sapiens), Q9NPC2 | B-score at 10 µM | actives 1.2% (n = 310,000) | FluxOR thallium flux fluorescence; stronger effect = lower value;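 active = ratio B-score over 3 SD below the library mean, with starting fluorescence within 5 SD of its mean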;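 also: negative B-score means less thallium flux so channel inhibition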
# KCNK9 block conf = KCNK9 potassium channel inhibitors, confirmation, HEK293 cells, thallium flux, duplicate. actives 43% (n = 4,900). FluxOR thallium flux fluorescence. AID 492992, 2010. shares compounds with KCNK9 inh. inhibition, % at 10 µM;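 active = thallium signal inhibited by more than 5 SD of the compound-free buffer control wells, on both duplicate plates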;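 also: 0% = assay buffer control wells without compound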
# Kir21 sel = mouse Kir2.1 channel inhibition, confirmation, selectivity assay for KCNK9 modulator project, cell-based, HEK293, thallium flux; shares compounds with KCNK9 inh; Kir2.1 cells, FluxOR thallium flux fluorescence; inhibition, % at 10 µM; actives 4% (n = 4,900); AID 492993, 2010;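 active = thallium signal drop more than 5 SD beyond the mean of the no-compound control wells, seen in both duplicate plates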;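 also: signal is fluorescence rise after thallium addition divided by baseline fluorescence; plate controls were assay buffer only for no effect and full block by chlorpromazine control for full effect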
# Target sequence (P35561 whole entry, looked up): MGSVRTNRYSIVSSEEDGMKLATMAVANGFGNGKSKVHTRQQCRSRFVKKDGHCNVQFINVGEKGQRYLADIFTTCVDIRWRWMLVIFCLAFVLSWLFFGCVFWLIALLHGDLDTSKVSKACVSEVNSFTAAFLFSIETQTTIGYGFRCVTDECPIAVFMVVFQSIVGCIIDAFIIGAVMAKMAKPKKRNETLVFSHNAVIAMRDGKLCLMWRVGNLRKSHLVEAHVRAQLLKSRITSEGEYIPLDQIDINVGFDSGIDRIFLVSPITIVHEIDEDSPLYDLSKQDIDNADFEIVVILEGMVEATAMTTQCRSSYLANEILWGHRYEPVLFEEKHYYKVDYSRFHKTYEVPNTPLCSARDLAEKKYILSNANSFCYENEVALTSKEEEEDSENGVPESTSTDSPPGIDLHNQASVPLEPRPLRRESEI
# KCNK9 uninduced = thallium flux in non-induced HEK293 cells, confirmation, counter-screen for KCNK9 inhibitor project, cell-based, second counter screen, non-induced KCNK9-HEK293. shares compounds with KCNK9 inh. FluxOR thallium flux. inhibition, % at 10 µM. actives 40% (n = 4,900). AID 492997, 2010;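 active = thallium signal drop beyond 5 SD of the untreated control mean, on both duplicate plates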;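 also: plate controls were buffer only IC0 wells for no effect and SID17386958 at its maximal inhibitory level for full effect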
# * = called active by the depositor; i = inactive; . = no result given.
SMILES,KCNQ1 inh,KCNK3 block,KCNQ1 act,hERG protect,KCNK9 inh,KCNK9 block conf,Kir21 sel,KCNK9 uninduced
CCOc1ccc(CN2CCN(Cc3cc4ccccc4[nH]3)CC2CCO)cc1 (configuration not stated),i,i,i,-6.6,i,.,.,.
Cn1nnnc1SCc1ccc(F)cc1,i,i,i,-7.9,i,.,.,.
O=C(NCCN1CCCC1)C(c1ccccc1)c1ccccc1,i,i,i,-11.8,i,.,.,.
CCN(Cc1ccccc1)C(c1cccs1)c1nnnn1C1CCCCC1 (configuration not stated),i,i,i,-4.6,-12*,55.5%*,i,34.5%*
CN(C)/C=N/c1nc(-c2ccc3ccccc3c2)cs1,i,i,i,-7.2,i,i,i,i
COC(=O)CN1C(c2ccc(Cl)cc2)=Nc2ccc(Cl)cc2C1c1ccccc1 (configuration not stated),i,i,i,-11.8,-10.5*,32.0%*,i,42.0%*
Cc1cccc(CSc2nc(N)c(C#N)c(-c3cccs3)c2C#N)c1,i,i,i,-6.8,-8.54*,47.5%*,i,46.5%*
COc1cccc(Oc2ccc(C(F)(F)F)cc2N)c1,i,i,i,-11.6,-8.45*,54.5%*,i,32.5%*
Clc1cccc2sc(N3CCN(c4ccccc4)CC3)nc12,i,i,i,-18.8,-14.4*,35.5%*,i,36.5%*
COC(=O)c1cccc(F)c1C(=O)c1cccc2ccccc12,.,i,.,.,.,.,.,.
O=C(NCc1ccco1)C1CCN(c2ccc(S(=O)(=O)N3CCOCC3)cc2[N+](=O)[O-])CC1,i,i,i,-5.2,-9.29*,i,i,i
COc1ccc(C(=O)NC2CCN(S(=O)(=O)c3ccccc3)CC2)cc1,i,i,i,-6.3,i,.,.,.
COC(=O)c1c(C)oc(C)c1S(=O)(=O)N1CCOCC1,i,i,i,-8.5,i,.,.,.
COc1ccccc1C(=O)Oc1ccc(C(C)C)cc1,i,i,i,-3.4,i,i,i,29.5%*
CCN(CC(=O)Nc1c(F)cccc1F)C(=O)c1ccc(C2SCCS2)cc1,i,i,i,-14.4,i,.,.,.
CCCCC(=NCCc1c(C)[nH]c2ccc(OC)cc12)C1=C(O)CC(c2ccccc2)CC1=O (configuration not stated),i,i,i,-13.7,i,i,i,i
COC(=O)C(Cc1ccc(O)cc1)NC(=O)Cn1cc(C)c(=O)[nH]c1=O (configuration not stated),.,i,.,.,.,.,.,.
Cc1cccc(N2CC(C(=O)NCCC3=CCCCC3)CC2=O)c1C (configuration not stated),i,i,i,-17.0,i,.,.,.
O=C(Nc1ccc(C(F)(F)F)cc1Cl)c1ccc(Cn2cc(Br)cn2)o1,i,i,i,-1.7,-12.3*,37.0%*,i,45.5%*
CC1CCN(Cc2c(C(=O)N/N=C/c3ccc(C(C)(C)C)cc3)nnn2-c2nonc2N)CC1,i,i,i,-8.9,i,i,i,i
CCC(=O)n1nc(NCc2ccccc2OC)nc1NCc1ccccc1OC,8*,i,i,-11.7,i,i,i,i
Cc1nn(-c2cc(C(F)(F)F)ccc2Cl)c2nc(C(Cl)(Cl)Cl)[nH]c(=O)c12,i,i,i,-4.2,i,i,i,i
CC1Cc2ccccc2N1C(=O)CNc1cccc(S(=O)(=O)N2CCCC2)c1 (configuration not stated),i,i,i,-13.1,i,i,i,i
CCN(CC)C(=O)N1c2ccccc2C=Cc2ccccc21,i,i,i,-9.7,-8.21*,42.0%*,i,29.5%*
N#C/C(=C/c1ccc(N2CCCCCC2)o1)c1ccc(F)cc1,i,-10.6*,i,-13.6,-9.25*,58.5%*,i,70.5%*
SMILES,KCNQ1 inh,KCNK3 block,KCNQ1 act,hERG protect,KCNK9 inh,KCNK9 block conf,Kir21 sel,KCNK9 uninduced
O=C(NC12CC3CC(CC(C3)C1)C2)c1ccc(-c2ccccc2Cl)o1,i,i,i,-4.7,i,i,i,i
CCOc1ccc(-n2c(-c3ccccc3)c[n+]3c2CCC3)cc1,i,i,i,-25.9,i,.,.,.
O=c1c2ccccc2ncn1-c1ccc(Br)cc1[N+](=O)[O-],i,i,i,-6.1,i,.,.,.
O=C(NC1CCCCC1)[C@H](CSCc1ccccc1)N1Cc2ccccc2C1=O,i,i,i,-8.4,i,i,i,i
Cc1ccc(C)c2nc3sc(C(=O)N4CCCc5ccccc54)c(N)c3cc12,i,i,i,-21.2,-9.13*,39.0%*,i,73.0%*
COc1ccc(-c2noc(C3CCCN(S(=O)(=O)c4cccc(Cl)c4C)C3)n2)cc1OC (configuration not stated),i,i,i,-7.4,-12.1*,33.5%*,i,i
O=[N+]([O-])c1ccc(C2CCCC/C2=N/O)c([N+](=O)[O-])c1 (configuration not stated),i,i,i,0.0,i,.,.,.
Cc1ccc2nc(-c3cccnc3)cc(C(=O)N3CCN(c4ccc([N+](=O)[O-])cc4)CC3)c2c1,i,i,i,-29.9,i,.,.,.
Cc1c(OC(C)C(=O)NCC2CCC(C(=O)O)CC2)ccc2c3c(c(=O)oc12)CCCC3 (configuration not stated),i,i,i,-4.9,i,.,.,.
COc1ccccc1OCC(=O)NCCSCc1ccc(Cl)cc1,i,i,i,-14.5,i,i,i,i
